Screens deposited in PubChem BioAssay by several laboratories.
Rows were chosen to be rich in hits. Some 3.8% of all compounds tested hit in one or more screens of this group.
Exocytosis inh: lytic granule exocytosis inhibition | TALL-104 LAMP-1 surface exposure, flow cytometry; cells stimulated with thapsigargin and PMA | AID 651702 | 360,000 tested, 0.66% active | inhibition, % at 10 µM;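 active means inhibition above about 55%, limit read from the data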
rCAG binder: binds r(CAG) RNA repeats | inhibition, % at 3 µM | r(CAG) RNA repeat, TO-PRO-1 dye displacement fluorescence | 370,000 tested, 1.3% active;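 active means inhibition above the plate cutoff, the mean of all test compounds on that plate plus 3 SD, cut at about 35% in these data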;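 further: 0% = DMSO alone and 100% = 100 µM mitoxantrone as full dye displacement; higher means more dye released from RNA so lower well fluorescence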
MPTP block: blocks calcium-induced mitochondrial swelling; isolated mouse mitochondria, Ca2+ swelling absorbance, 30 min; 360,000 tested, 1.4% active; inhibition, % at 10 µM;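 active means inhibition of 50% or more, scaled per plate between neutral and stimulator controls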;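 further: 0% = DMSO wells given calcium and 100% = 1 mM EGTA wells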
V-ATPase pHluor: regulators of yeast V-ATPase proton transport; S. cerevisiae, pHLuorin cytosolic pH fluorescence; response, % at 10 µM; 350,000 tested, 0.37% active; AID 504577; in the data active means response mostly above about 7.3%, no sharp cut-off; inactive means mostly below about 5.4%; further: actives read high
B2AR ag: agonists of human beta-2 adrenergic receptor inducing internalization; Am2.2-beta2AR cells, FAP receptor internalization, flow cytometry; P07550; 340,000 tested, 0.43% active; response, % (concentration not given with the values);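 active means response above a set limit, near 3 SD of response in nonfluorescent compounds, cut at about 42% in these data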
Target sequence (P07550 whole entry, looked up): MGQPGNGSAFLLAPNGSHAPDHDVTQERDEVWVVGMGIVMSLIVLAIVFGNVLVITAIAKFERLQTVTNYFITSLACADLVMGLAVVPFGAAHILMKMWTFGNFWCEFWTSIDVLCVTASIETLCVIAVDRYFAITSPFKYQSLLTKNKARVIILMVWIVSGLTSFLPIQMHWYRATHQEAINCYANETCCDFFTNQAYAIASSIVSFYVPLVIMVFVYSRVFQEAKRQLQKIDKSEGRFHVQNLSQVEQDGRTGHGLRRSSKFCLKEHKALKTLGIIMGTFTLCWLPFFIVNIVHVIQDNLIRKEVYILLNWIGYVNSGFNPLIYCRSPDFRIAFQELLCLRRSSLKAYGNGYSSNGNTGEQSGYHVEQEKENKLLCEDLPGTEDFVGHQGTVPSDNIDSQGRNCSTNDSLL
T cell HTS: T cell immune modulators affecting CD8 T cell-vesicle binding | 2C CD8+ T cell-vesicle binding, flow cytometry; stronger effect = lower value | response (vesicle binding), % at 7 µM | 330,000 tested, 0.068% active | AID 2052;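 active means response, share of CD8 T cells binding vesicles, and their 90th percentile fluorescence all below set limits, cut at about 80% in these data, passing the limit was not always enough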;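 further: values below 100% mean blocked vesicle binding to the CD8+ T cells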
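Incubation: binding step 1.5 h, 37 °C, antibody labelling 20 min, ice; system: murine 2C transgenic CD8+ T lymphocytes; technique: cytometric PE anti-B7-1 and Alexa647 anti-CD8 signals after 1% paraformaldehyde fixation; also added: QL9-charged Drosophila Ld/ICAM-1/B7-1 vesicles; control set: naked versus QL9-loaded vesicles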
rCAG bind conf: r(CAG) RNA repeat binding, confirmation | inhibition, % at 3 µM | 4,300 tested, 70% active | shares compounds with rCAG binder | AID 652065 | TO-PRO-1 dye displacement fluorescence;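 active means inhibition above a per-plate cutoff, the mean inhibition of sample wells plus 3 SD, cut at about 35% in these data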;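 further: loss of TO-PRO-1 fluorescence as compound displaces dye from 1x1 AA loop RNA; 0% = DMSO only wells and 100% = 100 µM mitoxantrone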
DNA CAG counter: counter-screen for rCAG RNA binders: DNA CAG dye complex inhibitors; d(CAG) DNA oligo TO-PRO-1 dye displacement, fluorescence; shares compounds with rCAG binder; 4,300 tested, 94% active; inhibition, % at 3 µM; AID 652068;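 active means inhibition above its plate's cutoff, the mean test-well inhibition plus 3 SD, cut at about 4.8% in these data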;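 further: 0% = DNA dye mix with DMSO and 100% = 100 µM mitoxantrone; hits displace the dye from DNA and so lower well fluorescence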
DNA CAG DR: DNA CAG dye complex inhibition, dose response counter-screen; AID 686960; DNA CAG/GTC duplex TO-PRO-1 dye displacement fluorescence; 250 tested, 20% active; shares compounds with rCAG binder; IC50, µM; in the data active means IC50 below about 10 µM
* marks the source's active call; other numbers are inactive results.

C[C@@H]1CCN(C2CC2)S(=O)(=O)c2ccc(N3CCC[C@H]3C)cc2O1 was read as rCAG binder 4.
`O=S(=O)(Nc1nc2ccccc2nc1NCc1ccco1)c1ccc(Cl)cc1` gave Exocytosis inh 3, rCAG binder 21, MPTP block -8, V-ATPase pHluor -3, B2AR ag 10 and T cell HTS 112.
COc1ccc(OCC(=O)Nc2ccc(C(=O)Nc3ccccc3C(=O)O)cc2)cc1 was read as Exocytosis inh 2, rCAG binder 73*, MPTP block 2, V-ATPase pHluor 1, B2AR ag -1, T cell HTS 361, rCAG bind conf 75*, DNA CAG counter 30* and DNA CAG DR inactive.
Screening COc1cc(/C=C2/C(=O)NN(c3cccc(C)c3)C2=O)cc([N+](=O)[O-])c1O returned Exocytosis inh -4, rCAG binder 39*, MPTP block 1, V-ATPase pHluor -3, B2AR ag 21, T cell HTS 342, rCAG bind conf 20 and DNA CAG counter 6.1*.
For CCOc1ccc(C(CC(=O)O)NC(=O)C2c3ccccc3Oc3ccccc32)cc1 (stereo not drawn) the results were Exocytosis inh 2, rCAG binder 15, MPTP block 12, V-ATPase pHluor 0, B2AR ag -1 and T cell HTS 194.
O=C(NCCc1ccccn1)c1ccc2c(c1)ncn2C1CCCCC1 was read as rCAG binder 3.
For Nc1ccccc1-c1nc2ccccc2[nH]c1=O the results were Exocytosis inh 5, rCAG binder 0, MPTP block -1, V-ATPase pHluor 0, B2AR ag -11 and T cell HTS 167.
Cc1ccc(-c2nnc(SCC(=O)c3ccc(O)c(O)c3)n2-c2ccc(Cl)cc2)cc1 was read as rCAG binder 41*, rCAG bind conf 43* and DNA CAG counter 17*.
Screening CCN1C(=O)S/C(=C/c2cn(C)c3ccccc23)C1=O returned Exocytosis inh -20, rCAG binder 3, MPTP block 0, V-ATPase pHluor -1, B2AR ag -15 and T cell HTS 274.
Screening Cc1onc(-c2ccccc2Cl)c1C(=O)Nc1ccc(S(=O)(=O)Nc2nccs2)cc1 returned Exocytosis inh 0, rCAG binder 41*, MPTP block 0, V-ATPase pHluor 2, B2AR ag -4, T cell HTS 365, rCAG bind conf 37* and DNA CAG counter 13*.
Screening CC(=O)Nc1ccc(S(=O)(=O)NCC2CCN(C(=O)C(=O)c3cccs3)CC2)cc1 returned rCAG binder 3.
`CCCCOc1ccc(C(=O)NC2CCCCN(Cc3ccc(Cl)cc3)C2=O)cc1` (stereo not drawn) gave rCAG binder 2.
COc1cc(/C=C2\SC(=S)N(CC(=O)O)C2=O)ccc1OC(=O)c1ccco1 was read as Exocytosis inh 8, rCAG binder 46*, MPTP block 8, V-ATPase pHluor 1, B2AR ag 2, T cell HTS 265, rCAG bind conf 45* and DNA CAG counter 13*.
For O=C(CCN1C(=O)S/C(=C/c2ccccc2)C1=O)Nc1ccc(O)c(C(=O)O)c1 the results were Exocytosis inh -2, rCAG binder 56*, MPTP block -1, V-ATPase pHluor 1, B2AR ag -18, T cell HTS 438, rCAG bind conf 40* and DNA CAG counter 14*.
O=C1C2C3C=CC(C3)C2C(=O)N1/N=C/c1ccc(-c2ccccc2[N+](=O)[O-])o1 (stereo not drawn) was read as Exocytosis inh -1, rCAG binder 4, MPTP block 1, V-ATPase pHluor -3, B2AR ag -3 and T cell HTS 179.
Screening O=C(Nc1ccc(Oc2ccccc2)cc1)C1CCN(c2ncccn2)CC1 returned Exocytosis inh -4, rCAG binder 0, MPTP block 8, V-ATPase pHluor 0, B2AR ag -9 and T cell HTS 536.
Screening CC(=O)c1ccc(N2CCN(C(=S)Nc3cccc(F)c3)CC2)cc1 returned Exocytosis inh -3, rCAG binder 4, MPTP block 0, V-ATPase pHluor -4, B2AR ag 1 and T cell HTS 331.
`O=C(Nc1ccc(S(=O)(=O)Nc2ncccn2)cc1)c1ccccc1NS(=O)(=O)c1ccc(Cl)cc1` gave Exocytosis inh -3, rCAG binder 42*, MPTP block 0, V-ATPase pHluor 3, B2AR ag -1, T cell HTS 120, rCAG bind conf 66* and DNA CAG counter 26*.
`CCc1nnc(NS(=O)(=O)c2ccc(NC(=O)c3ccccc3OC)cc2)s1` gave Exocytosis inh 2, rCAG binder 49*, MPTP block 0, V-ATPase pHluor -1, B2AR ag 7, T cell HTS 250, rCAG bind conf 25 and DNA CAG counter 6.0*.
For COC(=O)C[C@@H]1CC[C@H]2[C@H](COc3ccc(NC(=O)Nc4ccc(Cl)cc4)cc3C(=O)N2C)O1 the results were rCAG binder 5.
For COc1cccc(-c2coc3cc4oc(=O)c(CCC(=O)O)c(C)c4cc23)c1 the results were Exocytosis inh 4, rCAG binder 47*, MPTP block 1, V-ATPase pHluor 1, B2AR ag 9, T cell HTS 649, rCAG bind conf 47* and DNA CAG counter 14*.
COC[C@@H]1CCCN1c1ccc2c(c1)O[C@@H]1CCN(C1)S2(=O)=O was read as rCAG binder 0.
`COc1ccc(/C=C2\SC(=S)N(C(Cc3ccccc3)C(=O)O)C2=O)cc1` (stereo not drawn) gave Exocytosis inh -2, rCAG binder 65*, MPTP block 2, V-ATPase pHluor -5, B2AR ag -2, rCAG bind conf 71*, DNA CAG counter 34* and DNA CAG DR inactive.
For CC(=O)NS(=O)(=O)c1ccc(N=c2ssc3c2-c2cc(C)ccc2NC3(C)C)cc1 the results were Exocytosis inh 10, rCAG binder 48*, MPTP block 2, V-ATPase pHluor 0, B2AR ag 14, T cell HTS 147, rCAG bind conf 45* and DNA CAG counter 16*.
Cc1ccc(C)c(Sc2ccc(S(=O)(=O)Nc3ccc(C(=O)O)cc3)cc2)c1 was read as Exocytosis inh -3, rCAG binder 38*, MPTP block 5, V-ATPase pHluor 2, B2AR ag -2, T cell HTS 475, rCAG bind conf 41* and DNA CAG counter 11*.
`O=C1NN(c2ccccc2)C(=O)/C1=C\c1ccc2c(c1)OCO2` gave Exocytosis inh -2, rCAG binder 5, MPTP block 0, V-ATPase pHluor -2, B2AR ag 8 and T cell HTS 271.
